According to ChEMBL document CHEMBL1671761, “Preclinical characterization of BI 201335, a C-terminal carboxylic acid inhibitor of the hepatitis C virus NS3-NS4A protease” (Antimicrob Agents Chemother, 2010):

Key:
[1] = target: Angiotensin-converting enzyme (Homo sapiens) (UniProt P12821); experiment: Inhibition of human ACE at 10 uM
[2] = target: Alpha-1A adrenergic receptor (Rattus norvegicus) (UniProt P43140); experiment: Inhibition of rat adrenergic receptor Alpha-1at 10 uM
[3] = target: Serine/threonine protein phosphatase PP2B-alpha catalytic subunit (Homo sapiens) (UniProt P16298); experiment: Inhibition of human PP2B at 10 uM
[4] = target: Protein kinase C (PKC) (Rattus norvegicus) (UniProt P05696+P68403+P09216+P63319+P09215+Q64617+Q9WTQ0+P09217); experiment: Inhibition of rat PKC at 10 uM
[5] = target: Nitric oxide synthase 3 (Rattus norvegicus) (UniProt Q62600); experiment: Inhibition of rat cNOS at 10 uM
[6] = target: Nitric oxide synthase, inducible (Mus musculus) (UniProt P29477); experiment: Inhibition of mouse iNOS at 10 uM
Hepatitis C virus [7] = experiment: Inhibition of HCV 1b NS3/4A protease; parameters: species or system Hepatitis C virus subtype 1b; details: read-out: Ki(app)
In short: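 Full-length NS3 coexpressed with the 54-residue NS4A, 0.5 nM (2.5 nM for genotype 1a). Substrate was 5 μM anthranilyl-DDIVPAbu[C(O)-O]AMY(3-NO2)TW-OH in 50 mM Tris pH 8.0, 0.25 M citrate, 0.01% dodecylmaltoside, 1 mM TCEP, 5% DMSO. Run at 23°C for 60-70 min, stopped with MES pH 5.8, read by product fluorescence. IC50 converted to apparent Ki via IC50=Ki(1+[S]/Km). Mean ± SD, ≥3 experiments.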

Huh-7 = experiment: Cytotoxicity activity against human HuH7 cells by MTT assay; type: functional
In short: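 MTT assay in proliferating Huh-7 cells exposed 72 h to serial inhibitor dilutions; formazan read at 570 nm. CC50 taken from percent inhibition.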

Hepatitis C virus [8] = experiment: Antiviral activity against HCV 2a clone JFH1 infected in Huh7 cells assessed as inhibition of viral replication after 72 hrs by RT-PCR; type: functional, organism-based, Hepacivirus hominis; details: genotype 2a clone JFH1, Huh-7, 72 h
In short: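 Genotype 2a replicon (Huh-7 cells carrying an unadapted JFH-1 NS3-NS5B subgenomic replicon) was kept with 0.25 mg/ml G418 and plated at 10,000 cells/well without G418. Next day, serial dilutions in DMEM/10% FBS/0.5% DMSO were added for 72 h. Replicon RNA was measured by TaqMan RT-PCR and normalized to total RNA. Mean ± SD, ≥3 experiments.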

[9] = Mean retention time in dog at 5 mg/kg, po; type: ADME, organism-based, Canis lupus familiaris; parameters: dose 5 mg/kg, route oral; details: in vivo
In short: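 Fasted male beagle dogs (9.8-13.8 kg) given a single oral dose in 0.5% Methocel/0.3% Tween 80. Plasma taken by solid-phase extraction and measured by LC-MS/MS at m/z 869.3 (LOQ 50 nM). Noncompartmental analysis. Mean ± SE for three males.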

[10] = Cmax in Sprague-Dawley rat at 5 mg/kg, po; type: ADME, organism-based, Sparague-Dawley; parameters: dose 5 mg/kg, route oral; details: in vivo
In short: (§1)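 Single oral dose of 5 mg/kg in 0.5% Methocel with 0.3% Tween 80 (10 ml/kg) to fasted male animals: Sprague-Dawley rats (275-300 g, overnight fast with 10% dextrose water), rhesus monkeys, beagle dogs. Rat blood from cannulated carotid at 0-8 h, pooled from 3 rats per time point; monkey/dog n=3. Plasma solid-phase extracted, LC-MS/MS at m/z 869.3; noncompartmental analysis.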

[11] = AUC in rat at 5 mg/kg, po; type: ADME, organism-based; parameters: dose 5 mg/kg, route oral; details: plasma; in short: as §1
[12] = AUC (0 to infinity) in monkey at 5 mg/kg, po; type: ADME, organism-based, Macaca mulatta; parameters: time infinity, dose 5 mg/kg, route oral; details: rhesus monkey, plasma; in short: as §1
[13] = AUC (0 to infinity) in dog at 5 mg/kg, po; type: ADME, organism-based, Canis lupus familiaris; parameters: time infinity, dose 5 mg/kg, route oral; details: plasma; in short: as §1
[14] = target: Beta-secretase 1 (Homo sapiens) (UniProt P56817); experiment: Inhibition of human recombinant BACE-1 at 10 uM
Caspase-2 (Homo sapiens) = Caspase-2 (Homo sapiens) (UniProt P42575); experiment: Inhibition of human caspase-2 at 10 uM
Caspase-3 (Homo sapiens) = Caspase-3 (Homo sapiens) (UniProt P42574); experiment: Inhibition of human caspase-3 at 10 uM
Caspase-7 (Homo sapiens) = Caspase-7 (Homo sapiens) (UniProt P55210); experiment: Inhibition of human caspase-7 at 10 uM
Caspase-8 (Homo sapiens) = Caspase-8 (Homo sapiens) (UniProt Q14790); experiment: Inhibition of human caspase-8 at 10 uM
Cathepsin B = Cathepsin B (Homo sapiens, UniProt P07858); experiment: Inhibition of human cathepsin B at 10 uM
Cathepsin C (Bos taurus) = Cathepsin C (Bos taurus) (UniProt Q864S1); experiment: Inhibition of bovine cathepsin C at 10 uM
[15] = target: Procathepsin L (Homo sapiens) (UniProt P07711); experiment: Inhibition of human cathepsin L at 10 uM
[16] = target: Plasma kallikrein (Homo sapiens) (UniProt P03952); experiment: Inhibition of human kallikrein at 10 uM
[17] = target: Interstitial collagenase (Homo sapiens) (UniProt P03956); experiment: Inhibition of human MMP-1 at 10 uM
[18] = target: 72 kDa type IV collagenase (Homo sapiens) (UniProt P08253); experiment: Inhibition of human MMP-2 at 10 uM
[19] = target: Matrilysin (Homo sapiens) (UniProt P09237); experiment: Inhibition of human MMP-7 at 10 uM
[20] = target: Matrix metalloproteinase-9 (Homo sapiens) (UniProt P14780); experiment: Inhibition of human MMP-9 at 10 uM
[21] = target: Tissue-type plasminogen activator (Homo sapiens) (UniProt P00750); experiment: Inhibition of human tPA at 10 uM
[22] = target: Disintegrin and metalloproteinase domain-containing protein 17 (Homo sapiens) (UniProt P78536); experiment: Inhibition of human TACE at 10 uM
Homo sapiens = organism: Homo sapiens; experiment: Inhibition of human tryptase at 10 uM
[23] = target: Sterol O-acyltransferase 2 (Rattus norvegicus) (UniProt Q7TQM4); experiment: Inhibition of rat hapatic, acyl coA cholesterol acetyltransferase at 10 uM
[24] = target: D(2) dopamine receptor (Homo sapiens) (UniProt P14416); experiment: Inhibition of human dopamine receptor 2s at 10 uM
[25] = target: D(2) dopamine receptor (Homo sapiens) (UniProt P14416); experiment: Inhibition of human dopamine receptor 2L at 10 uM
[26] = target: D(1B) dopamine receptor (Homo sapiens) (UniProt P21918); experiment: Inhibition of human dopamine receptor 5 at 10 uM
Rattus norvegicus [27] = organism: Rattus norvegicus; experiment: Inhibition of rat glycine receptor at 10 uM
Rattus norvegicus [28] = organism: Rattus norvegicus; experiment: Inhibition of rat opiate receptor at 10 uM
[29] = target: Small conductance calcium-activated potassium channel (Rattus norvegicus) (UniProt P70604+P70606+P70605); experiment: Inhibition of rat Small conductance calcium-activated potassium channel at 10 uM; type: protein assay
[30] = target: 5-hydroxytryptamine receptor 1A (Homo sapiens) (UniProt P08908); experiment: Inhibition of human 5-HT1A receptor at 10 uM
Rattus norvegicus [31] = organism: Rattus norvegicus; experiment: Inhibition of rat 5-HT3 receptor at 10 uM
Rattus norvegicus [32] = organism: Rattus norvegicus; experiment: Inhibition of rat sodium channel site 2 at 10 uM
Cavia porcellus = organism: Cavia porcellus; experiment: Inhibition of guinea pig adenosine transporter at 10 uM

Chain of D(2) dopamine receptor (Homo sapiens) (P14416 whole entry): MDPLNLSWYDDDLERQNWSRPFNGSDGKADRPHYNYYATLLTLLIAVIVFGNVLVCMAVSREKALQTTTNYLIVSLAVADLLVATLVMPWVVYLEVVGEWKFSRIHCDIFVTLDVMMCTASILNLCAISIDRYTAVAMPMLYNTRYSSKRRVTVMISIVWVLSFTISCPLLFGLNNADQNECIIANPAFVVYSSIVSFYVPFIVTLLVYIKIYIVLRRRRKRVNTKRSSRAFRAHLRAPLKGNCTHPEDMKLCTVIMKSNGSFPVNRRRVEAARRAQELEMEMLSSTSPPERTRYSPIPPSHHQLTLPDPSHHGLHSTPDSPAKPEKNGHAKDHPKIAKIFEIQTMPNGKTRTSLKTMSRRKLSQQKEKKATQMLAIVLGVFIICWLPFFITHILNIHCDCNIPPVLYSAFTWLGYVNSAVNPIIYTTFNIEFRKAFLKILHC
Chain of Interstitial collagenase (Homo sapiens) (P03956 whole entry): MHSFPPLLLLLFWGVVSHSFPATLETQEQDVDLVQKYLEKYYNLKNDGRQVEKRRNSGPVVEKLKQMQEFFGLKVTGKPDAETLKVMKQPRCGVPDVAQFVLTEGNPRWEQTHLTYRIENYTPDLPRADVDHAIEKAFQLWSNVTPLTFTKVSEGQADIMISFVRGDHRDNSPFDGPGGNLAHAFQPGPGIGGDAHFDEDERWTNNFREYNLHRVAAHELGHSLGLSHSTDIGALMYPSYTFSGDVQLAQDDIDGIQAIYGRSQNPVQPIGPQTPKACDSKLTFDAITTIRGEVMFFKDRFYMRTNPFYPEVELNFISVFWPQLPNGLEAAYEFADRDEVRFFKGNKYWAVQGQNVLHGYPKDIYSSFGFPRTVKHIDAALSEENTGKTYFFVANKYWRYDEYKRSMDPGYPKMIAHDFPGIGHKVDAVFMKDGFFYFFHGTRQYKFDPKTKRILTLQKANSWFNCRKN
Chain of Plasma kallikrein (Homo sapiens) (P03952 20-390 limits assumed): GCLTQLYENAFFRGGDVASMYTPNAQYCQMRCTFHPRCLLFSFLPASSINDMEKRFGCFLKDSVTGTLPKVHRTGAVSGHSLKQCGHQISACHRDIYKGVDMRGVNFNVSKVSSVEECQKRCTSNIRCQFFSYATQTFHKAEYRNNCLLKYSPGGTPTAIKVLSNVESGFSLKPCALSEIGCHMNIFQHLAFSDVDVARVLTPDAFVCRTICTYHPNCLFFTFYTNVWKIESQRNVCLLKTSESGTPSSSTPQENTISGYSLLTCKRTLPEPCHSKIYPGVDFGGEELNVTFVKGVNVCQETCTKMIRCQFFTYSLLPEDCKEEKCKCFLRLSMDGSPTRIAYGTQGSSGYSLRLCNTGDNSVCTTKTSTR
Chain of Plasma kallikrein (Homo sapiens) (P03952 391-638 limits assumed): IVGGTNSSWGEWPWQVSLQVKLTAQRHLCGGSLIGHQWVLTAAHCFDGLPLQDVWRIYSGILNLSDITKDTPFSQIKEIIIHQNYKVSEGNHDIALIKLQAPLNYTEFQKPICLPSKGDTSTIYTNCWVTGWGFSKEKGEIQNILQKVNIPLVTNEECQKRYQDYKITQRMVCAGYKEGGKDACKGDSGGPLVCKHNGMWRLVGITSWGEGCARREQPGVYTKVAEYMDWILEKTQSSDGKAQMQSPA
Chain of Caspase-3 (Homo sapiens) (P42574 29-175 limits assumed): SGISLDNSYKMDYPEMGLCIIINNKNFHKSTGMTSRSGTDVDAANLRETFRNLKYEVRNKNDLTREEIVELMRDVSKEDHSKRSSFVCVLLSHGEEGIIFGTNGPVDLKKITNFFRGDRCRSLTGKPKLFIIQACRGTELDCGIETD
Chain of Caspase-3 (Homo sapiens) (P42574 176-277 limits assumed): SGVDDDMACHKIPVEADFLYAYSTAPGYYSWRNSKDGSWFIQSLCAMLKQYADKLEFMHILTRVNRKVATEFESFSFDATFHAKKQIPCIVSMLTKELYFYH
Chain of Cathepsin C (Bos taurus) (Q864S1 as listed by the source): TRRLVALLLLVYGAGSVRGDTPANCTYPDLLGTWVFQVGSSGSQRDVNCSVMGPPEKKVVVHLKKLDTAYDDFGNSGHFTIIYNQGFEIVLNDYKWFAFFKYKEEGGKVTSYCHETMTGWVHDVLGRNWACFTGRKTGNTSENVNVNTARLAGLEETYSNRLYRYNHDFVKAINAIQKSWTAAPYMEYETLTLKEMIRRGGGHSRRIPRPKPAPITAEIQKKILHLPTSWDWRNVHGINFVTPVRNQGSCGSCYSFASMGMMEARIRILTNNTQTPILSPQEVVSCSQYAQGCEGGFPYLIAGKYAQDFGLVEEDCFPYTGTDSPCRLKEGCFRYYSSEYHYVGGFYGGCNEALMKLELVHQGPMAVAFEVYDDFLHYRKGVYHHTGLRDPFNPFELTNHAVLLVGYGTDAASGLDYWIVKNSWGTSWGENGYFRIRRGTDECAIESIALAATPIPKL
Chain of Disintegrin and metalloproteinase domain-containing protein 17 (Homo sapiens) (P78536 whole entry, the tested form may be a part): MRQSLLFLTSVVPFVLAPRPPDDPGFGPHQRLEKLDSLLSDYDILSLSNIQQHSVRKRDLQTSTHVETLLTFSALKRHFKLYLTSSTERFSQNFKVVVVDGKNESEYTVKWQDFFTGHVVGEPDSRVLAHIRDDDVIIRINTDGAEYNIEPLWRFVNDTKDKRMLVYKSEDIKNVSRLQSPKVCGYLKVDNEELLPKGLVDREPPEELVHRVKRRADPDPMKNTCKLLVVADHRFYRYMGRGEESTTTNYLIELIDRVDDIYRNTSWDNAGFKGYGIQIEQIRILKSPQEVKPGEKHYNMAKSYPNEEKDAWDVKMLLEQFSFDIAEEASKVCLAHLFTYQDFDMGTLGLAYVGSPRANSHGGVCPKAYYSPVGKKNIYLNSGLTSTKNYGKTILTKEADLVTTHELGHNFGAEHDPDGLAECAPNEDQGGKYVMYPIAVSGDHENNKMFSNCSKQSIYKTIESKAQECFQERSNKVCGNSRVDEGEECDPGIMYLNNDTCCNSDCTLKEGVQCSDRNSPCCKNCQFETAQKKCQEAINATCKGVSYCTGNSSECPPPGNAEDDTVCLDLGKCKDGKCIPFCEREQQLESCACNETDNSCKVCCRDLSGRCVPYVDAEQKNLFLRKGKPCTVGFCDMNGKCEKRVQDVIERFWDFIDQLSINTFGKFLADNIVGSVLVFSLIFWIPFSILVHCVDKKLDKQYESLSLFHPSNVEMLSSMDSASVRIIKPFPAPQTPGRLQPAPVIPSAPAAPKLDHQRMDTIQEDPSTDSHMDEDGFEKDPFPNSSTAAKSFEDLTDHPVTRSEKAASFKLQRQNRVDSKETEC
Chain of Procathepsin L (Homo sapiens) (P07711 114-333 limits assumed): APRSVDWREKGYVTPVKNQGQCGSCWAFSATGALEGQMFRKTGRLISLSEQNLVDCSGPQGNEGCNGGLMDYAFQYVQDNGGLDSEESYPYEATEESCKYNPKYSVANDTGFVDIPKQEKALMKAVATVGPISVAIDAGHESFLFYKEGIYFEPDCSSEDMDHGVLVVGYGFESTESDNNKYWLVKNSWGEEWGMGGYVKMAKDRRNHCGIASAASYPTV
Chain of Nitric oxide synthase 3 (Rattus norvegicus) (Q62600 whole entry): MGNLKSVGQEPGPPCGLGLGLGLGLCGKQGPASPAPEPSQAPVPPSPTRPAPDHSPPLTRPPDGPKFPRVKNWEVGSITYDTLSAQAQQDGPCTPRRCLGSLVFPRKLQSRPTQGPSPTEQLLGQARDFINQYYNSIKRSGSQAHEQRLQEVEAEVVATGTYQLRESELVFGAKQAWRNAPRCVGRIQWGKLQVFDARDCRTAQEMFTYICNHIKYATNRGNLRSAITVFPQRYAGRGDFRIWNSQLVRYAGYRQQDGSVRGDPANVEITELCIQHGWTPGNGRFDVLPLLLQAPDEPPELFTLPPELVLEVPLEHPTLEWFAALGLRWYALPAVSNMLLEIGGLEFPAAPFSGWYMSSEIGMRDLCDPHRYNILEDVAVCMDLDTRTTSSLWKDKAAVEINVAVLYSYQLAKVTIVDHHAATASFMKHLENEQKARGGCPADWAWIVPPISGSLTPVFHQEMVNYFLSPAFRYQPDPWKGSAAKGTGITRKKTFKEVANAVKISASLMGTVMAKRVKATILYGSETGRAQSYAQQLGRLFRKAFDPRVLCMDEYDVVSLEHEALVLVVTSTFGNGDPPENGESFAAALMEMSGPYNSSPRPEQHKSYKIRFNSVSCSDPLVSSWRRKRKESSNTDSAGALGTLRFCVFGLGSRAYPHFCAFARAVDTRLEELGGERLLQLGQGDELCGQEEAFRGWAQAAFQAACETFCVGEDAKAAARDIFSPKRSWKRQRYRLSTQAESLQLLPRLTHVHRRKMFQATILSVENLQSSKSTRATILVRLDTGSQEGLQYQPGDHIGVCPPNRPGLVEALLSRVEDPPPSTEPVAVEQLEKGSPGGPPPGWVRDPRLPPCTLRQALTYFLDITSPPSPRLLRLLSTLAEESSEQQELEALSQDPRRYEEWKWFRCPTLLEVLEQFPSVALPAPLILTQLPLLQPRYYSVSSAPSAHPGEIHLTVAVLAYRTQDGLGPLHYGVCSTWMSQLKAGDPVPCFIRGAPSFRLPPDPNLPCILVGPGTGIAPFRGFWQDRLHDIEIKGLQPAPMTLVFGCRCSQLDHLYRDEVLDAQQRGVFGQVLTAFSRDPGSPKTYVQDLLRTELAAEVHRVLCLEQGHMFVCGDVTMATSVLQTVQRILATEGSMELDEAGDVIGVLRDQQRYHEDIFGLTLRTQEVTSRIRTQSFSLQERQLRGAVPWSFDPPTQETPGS
Chain of Matrilysin (Homo sapiens) (P09237 whole entry): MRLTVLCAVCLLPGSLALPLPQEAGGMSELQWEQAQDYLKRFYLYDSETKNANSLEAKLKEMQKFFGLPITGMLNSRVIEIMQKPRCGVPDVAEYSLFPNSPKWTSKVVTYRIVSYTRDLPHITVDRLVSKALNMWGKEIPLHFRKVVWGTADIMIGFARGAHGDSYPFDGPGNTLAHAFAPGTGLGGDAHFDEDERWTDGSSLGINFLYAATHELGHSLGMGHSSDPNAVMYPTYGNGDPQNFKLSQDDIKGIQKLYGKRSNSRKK

In the case of `C=C[C@@H]1C[C@]1(NC(=O)[C@@H]1C[C@@H](Oc2cc(-c3csc(NC(=O)C(C)C)n3)nc3c(Br)c(OC)ccc23)CN1C(=O)[C@@H](NC(=O)OC1CCCC1)C(C)(C)C)C(=O)O`, the inhibition [1] is reported as 5%, the inhibition [2] is reported as 4% and the inhibition [3] is reported as 50%. It also gave an inhibition [4] of 15%, an inhibition [5] of 7% and an inhibition [6] of 0%. The Ki (Hepatitis C virus [7]) was 2.8 nM, the CC50 (Huh-7) was 30000 nM and the EC50 (Hepatitis C virus [8]) was 50 nM. For the same molecule, the MRT [9] was 3.7 h, the Cmax [10] was 410 nM and the AUC [11] was 1.55 µM·h. The AUC(0-inf) [12] was 8.3 µM·h, the AUC(0-inf) [13] was 14 µM·h and the inhibition [14] was 74%. It also gave an inhibition (Caspase-2 (Homo sapiens)) of 5%, an inhibition (Caspase-3 (Homo sapiens)) of 5% and an inhibition (Caspase-7 (Homo sapiens)) of 28%. It also gave an inhibition (Caspase-8 (Homo sapiens)) of 5%, an inhibition (Cathepsin B) of 22% and an inhibition (Cathepsin C (Bos taurus)) of 1%. The inhibition [15] was 7%, the inhibition [16] was 0% and the inhibition [17] was 19%. It also gave an inhibition [18] of 10%, an inhibition [19] of 6% and an inhibition [20] of 13%. The inhibition [21] was 2%, the inhibition [22] was 77% and the inhibition (Homo sapiens) was 5%. The inhibition [23] was 78%, the inhibition [24] was 10% and the inhibition [25] was 1%. It also gave an inhibition [26] of 11%, an inhibition (Rattus norvegicus [27]) of 6% and an inhibition (Rattus norvegicus [28]) of 26%. The inhibition [29] was 2%, the inhibition [30] was 18% and the inhibition (Rattus norvegicus [31]) was 7%. The inhibition (Rattus norvegicus [32]) was 12% and the inhibition (Cavia porcellus) was 23%.
